Rows were chosen to be rich in hits. Some 1.2% of all compounds tested hit in one or more screens of this group.
PfGluPho inh: PfG6PD (Plasmodium falciparum) enzyme inhibition. PfGluPho enzyme, NADPH resazurin-diaphorase fluorescence. inhibition, % at 20 µM. 350,000 tested, 0.78% active;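 active = inhibition reaching at least a set limit at 20 µM in the primary screen, cut at about 59% in these data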;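 note: 0% = DMSO wells with substrate and 100% = DMSO wells lacking glucose-6-phosphate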
HKDC1 inh: inhibitors of human hexokinase HKDC1 | inhibition, % at 20 µM | recombinant HKDC1, G6PDH/diaphorase resazurin coupled fluorescence | 340,000 tested, 0.16% active;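 active = inhibition above about 35% when tested at 20 µM, limit read from the data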;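 note: plate controls were DMSO wells with enzyme for no effect and DMSO wells lacking enzyme for full effect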
Target sequence (Q2TB90 whole entry, looked up): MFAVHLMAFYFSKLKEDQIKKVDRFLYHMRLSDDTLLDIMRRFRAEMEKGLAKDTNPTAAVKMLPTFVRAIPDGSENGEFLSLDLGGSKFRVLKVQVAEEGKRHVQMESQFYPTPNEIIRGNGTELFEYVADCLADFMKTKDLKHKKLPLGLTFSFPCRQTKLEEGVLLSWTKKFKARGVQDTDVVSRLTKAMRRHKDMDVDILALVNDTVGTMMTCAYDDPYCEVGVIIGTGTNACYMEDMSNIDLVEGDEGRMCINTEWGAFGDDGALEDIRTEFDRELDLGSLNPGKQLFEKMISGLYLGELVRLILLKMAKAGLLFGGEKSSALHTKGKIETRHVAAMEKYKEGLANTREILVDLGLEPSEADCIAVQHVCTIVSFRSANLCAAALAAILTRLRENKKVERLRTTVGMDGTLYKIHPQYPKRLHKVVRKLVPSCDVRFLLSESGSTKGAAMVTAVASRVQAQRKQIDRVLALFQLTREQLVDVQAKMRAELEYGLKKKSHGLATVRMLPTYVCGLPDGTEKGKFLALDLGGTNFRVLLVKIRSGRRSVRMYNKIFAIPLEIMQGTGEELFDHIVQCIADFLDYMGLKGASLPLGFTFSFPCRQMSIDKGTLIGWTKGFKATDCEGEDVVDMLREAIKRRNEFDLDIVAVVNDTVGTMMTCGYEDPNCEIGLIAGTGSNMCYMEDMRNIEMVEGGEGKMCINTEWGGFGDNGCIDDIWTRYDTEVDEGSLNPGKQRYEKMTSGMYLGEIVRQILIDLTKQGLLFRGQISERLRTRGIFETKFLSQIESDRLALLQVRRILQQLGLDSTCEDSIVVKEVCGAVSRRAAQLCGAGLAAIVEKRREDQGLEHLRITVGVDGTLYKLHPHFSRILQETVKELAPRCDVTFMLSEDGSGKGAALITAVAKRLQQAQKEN
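System: Recombinant HKDC1 hexokinase | Amount: HKDC1 at 5 µg/mL | Reagent: Glucose with 1 mM ATP | Doses: Single 20 µM dose | Incubation: Reaction time 90 min, room temperature, protected from light | Signal: Coupled resazurin fluorescence, excitation 525 nm, emission 613 nm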
Diaph inh CS: counter-screen for diaphorase-based assays: diaphorase inhibitors and chemical oxidizers; diaphorase resazurin-to-resorufin fluorescence, NADH, 16 min; bacterial (C. kluyveri) enzyme, not human; inhibition, % at 20 µM; 190,000 tested, 0.69% active; AID 1217;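 active = primary screen inhibition at 20 µM above a set limit, cut at about 50% in these data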;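 note: plate controls were DMSO with full reaction for no effect and wells lacking NADH for full effect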
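System: Bacterial diaphorase enzyme (C. kluyveri) | Incubation: 16-min room-temperature incubation before reading | Benchmarks: No-NADH positive control and DMSO neutral control | Measured by: Resorufin fluorescence 544/590 nm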
G6PDH counter: counter-screen for G6PDH assay hits: L. mesenteroides G6PDH inhibition; inhibition, % at 5 µM; AID 1020; 200,000 tested, 0.12% active; Purified L. mesenteroides G6PDH, diaphorase/resazurin coupled fluorescence, 45 min; in the data active = inhibition above about 50%
PfGluPho conf: confirmation of Plasmodium falciparum G6PD inhibitors. shares compounds with PfGluPho inh. recombinant PfGluPho, NADPH-diaphorase-resazurin fluorescence. inhibition, % at 20 µM. 2,400 tested, 34% active. AID 504753;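 active = inhibition of at least 50% at 20 µM in any single replicate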;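 note: 0% = DMSO with substrate and 100% = DMSO lacking glucose-6-phosphate substrate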
Diaphorase 10uM: diaphorase inhibition or oxidation at 10 uM NADPH; shares compounds with PfGluPho inh; diaphorase-coupled resazurin reduction, fluorescence, NADPH 10 uM; inhibition, % at 20 µM; 820 tested, 39% active;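 active = average inhibition reaching 50% or more with the compound at 20 µM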;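 note: resorufin red fluorescence formed as diaphorase reduces resazurin using NADPH; 0% = DMSO with enzyme and 100% = DMSO without enzyme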
Diaphorase 30uM: counter-screen for P. falciparum G6PD inhibitors: diaphorase inhibitors, oxidizers | 820 tested, 29% active | Diaphorase/resazurin coupled assay, resorufin fluorescence, 30 uM NADPH | shares compounds with PfGluPho inh | inhibition, % at 20 µM;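 active = inhibition averaging 50% or more, tested at 20 µM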;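 note: 0% = DMSO with enzyme and 100% = DMSO wells lacking diaphorase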
* marks the source's active call; other numbers are inactive results; x = no result shown.

SMILES	PfGluPho inh	HKDC1 inh	Diaph inh CS	G6PDH counter	PfGluPho conf	others
CCN1/C(=C/C=C/C=C/C=C/c2sc3ccccc3[n+]2CC)Sc2ccccc21	64.4*	25.2	x	x	96.2*	Diaphorase 10uM=33.5;Diaphorase 30uM=33.1
COc1ccccc1N(CC(O)CN1CCC(C)CC1)S(=O)(=O)c1ccccc1 (centres undefined)	8.2	-5.9	x	x	x
CCC(C)C(NS(=O)(=O)c1ccc(C)cc1)C(=O)Oc1ccc2c3c(c(=O)oc2c1)CCC3 (centres undefined)	13.8	-1.7	18.3	9.2	x
O=S(=O)(c1ccccc1)N1CCN(S(=O)(=O)c2ccccc2)c2ccccc21	111.5*	4.1	x	x	44.8
Cc1[nH]c2ccccc2c1/C=N/NC(=O)c1cccc(S(=O)(=O)Nc2cccc(C(F)(F)F)c2)c1	65.6*	1.7	1.5	9.0	15.3
COC(=O)c1ccccc1NC(=O)c1cnn2c(C(F)F)cc(C3CC3)nc12	-28.9	-3.9	-3.3	-33.9	x
COc1ccc2c(c1)c1ccc3c(c1n2C)C(=O)C=CC3=O	55.5	-0.8	x	x	x
O=C(Nc1ccccc1)c1ccc2nc(-c3ccco3)c(-c3ccco3)nc2c1	61.2*	29.6	79.3*	-9.2	-8.7
CCCCCC(=O)Nc1cc(S(=O)(=O)N2CCCCC2)ccc1N1CCCCC1	18.9	1.2	x	x	x
NC(=O)c1sc2nc3c(c(-c4ccco4)c2c1N)CCCC3	11.1	-0.5	x	x	x
C=CCn1c2ccccc2c(=O)c2cc(C#CC[C@@H](C)O)ccc21	67.2*	9.8	x	x	41.2
CNS(=O)(=O)c1ccc2nc(NC(=O)c3ccc(N4C(=O)CCC4=O)cc3)sc2c1	63.5*	0.1	12.4	-3.5	40.9
CC(C)n1c2ccccc2c2cc([N+](=O)[O-])ccc21	26.4	-9.3	17.1	-1.6	x
CCOc1cc(C(=S)N2CCN(C)CC2)ccc1OCC(=O)N1CCCC1	-0.9	-7.3	x	x	x
O=C(CN1CCN(c2ccc(O)cc2)CC1)Nc1ccccc1C(=O)NCCc1ccccc1	70.3*	4.8	x	x	34.4
COC(=O)CCCC1=CC2=CC(=O)C(C)(OC(=O)c3cccs3)C(=O)C2=CN1c1ccc(OC)cc1 (centres undefined)	43.7	18.6	x	x	x
CC1=CC(C)(C)Nc2ccc(OC(=O)C(Cc3ccccc3)N3C(=O)c4ccccc4C3=O)cc21 (centres undefined)	31.3	1.4	18.2	5.4	x
O=C(CCNC(=O)c1ccc([N+](=O)[O-])cc1)NC1CCCc2ccccc21 (centres undefined)	-10.4	-4.0	x	x	x
C=CCn1c2ccccc2c(=O)c2cc(C#CC3(O)CCCCC3)ccc21	104.1*	2.2	x	x	55.3*	Diaphorase 10uM=69.9*;Diaphorase 30uM=53.5*
COc1ccc(-c2nc(-c3ccccn3)ncc2S(C)(=O)=O)cc1	-13.4	-14.9	6.7	6.9	x
CC1(C)CC(=O)C2=C(C1)N=C1c3ccccc3C(=O)C1C2c1ccc(Cl)cc1 (centres undefined)	83.7*	5.1	22.2	-41.6	17.0
Cc1ccc2c(c1)c1ccc3c(c1n2C)C(=O)C=CC3=O	65.8*	2.2	x	x	46.0
O=C(OCC(=O)N1CCc2ccccc21)c1ccncc1	0.4	-4.0	x	x	x
CCOCCCn1c(=N)c(C(N)=S)cc2c(=O)n3cccc(C)c3nc21	63.8*	1.5	8.2	-33.5	7.5
O=C1c2cccc3c([N+](=O)[O-])ccc(c23)C(=O)N1c1ccccn1	55.2	22.5	21.0	18.2	x
SMILES	PfGluPho inh	HKDC1 inh	Diaph inh CS	G6PDH counter	PfGluPho conf	others
O=C1/C(=C/c2cccc([N+](=O)[O-])c2)CCc2ccccc21	-2.5	19.9	7.3	4.1	x
O=C(Nc1ccc(Cl)cc1)c1ccc(-n2cccn2)c([N+](=O)[O-])c1	70.0*	-2.1	20.4	-5.1	15.1
CCOc1ccc(CN(C)C(=O)CNC(=O)c2sc3ccccc3c2Cl)cc1	8.5	-0.3	x	x	x
COc1cccc(NC(=O)CN(C)C(=O)c2cc(-c3cccc(Br)c3)nc3ccccc23)c1	8.3	-1.5	x	x	x
N#CC1C(=O)NC(=O)C(C#N)C12CCCc1sccc12 (centres undefined)	-6.5	x	x	x	x
Cn1cc([N+](=O)[O-])c(C(=O)Nc2ccc3nc(-c4ccccc4)[nH]c3c2)n1	62.3*	-3.6	22.8	6.0	32.5
Cc1cc(C)nc(NC(N)=NC(C)c2ccccc2)n1 (centres undefined)	4.5	-8.0	1.1	-0.6	x
COCCNC(=O)c1cccc(OC2CCN(Cc3ccc(OC(F)F)cc3)CC2)c1	-1.0	-5.8	x	x	x
O=C(Nc1ccc2nc(-c3ccccc3)[nH]c2c1)c1cccs1	75.6*	-2.9	13.5	4.7	8.0
O=C1C=CC(=O)N1Cc1ccccc1	71.1*	-0.5	x	x	-15.6
Cc1ccc(-c2cc(-c3ccccc3)c(C#N)c(N)n2)o1	82.6*	11.8	33.8	-17.4	-6.2
Cc1cc(C)nc(NC(N)=NCCc2ccccc2)n1	78.8*	-4.1	x	x	51.5*	Diaphorase 10uM=49.1;Diaphorase 30uM=48.4
Cc1cc(C)c[n+](C2=C([O-])c3ccccc3C(=O)/C2=N\S(=O)(=O)c2cccs2)c1	66.1*	14.8	21.9	32.8	49.6*	Diaphorase 10uM=50.0*;Diaphorase 30uM=44.3
Cc1cc(C(=O)CCl)c(C)n1CCc1ccc(F)cc1	-6.8	28.0	9.6	1.0	x
COc1c(Cl)cccc1-c1cn2ccc(C)cc2n1	83.4*	0.1	x	x	28.7
c1ccc(OCCSc2nnc3sc4ccccc4n23)cc1	105.0*	11.2	15.8	1.9	97.5*	Diaphorase 10uM=88.2*;Diaphorase 30uM=73.8*
C=CCNc1nc2c3ccccc3n(C(C)=O)c2s1	64.0*	2.9	17.5	4.2	7.5
CCCCNC1=CC(=O)C(NCCCC)=CC1=O	62.2*	26.5	x	x	-3.1
Cc1ccc(S(=O)(=O)c2nnn3c2nc(NC2CCN(Cc4ccccc4)CC2)c2ccccc23)cc1C	-1.7	-0.7	x	x	x
CC1(C)CC(=O)C2=C(C1)NC1=C(C(=O)c3ccccc31)C2c1ccc(Cl)cc1 (centres undefined)	67.6*	8.8	21.4	17.1	14.1
O=C(NCCCNC(=O)c1ccco1)c1ccc(F)cc1	3.4	-2.0	x	x	x
C/C(=N\NS(=O)(=O)c1ccc([N+](=O)[O-])cc1)c1c[nH]c2ccccc12	-6.0	-0.9	x	x	x
O=C(O)/C=C/C(=O)Nc1cccc2cccnc12	2.5	-2.4	x	x	x
Cc1ccc(Nc2n[nH]c(=S)s2)cc1F	72.2*	-2.4	x	x	23.4
CCO[C@@H]1OC(C(=O)N2CCN(C)CC2)=C[C@H](c2ccc(C(F)(F)F)cc2)[C@H]1CCCO	-6.6	-0.2	8.5	6.0	x
CC(C)(C)c1ccc(S(=O)(=O)Nc2ccc(C(=O)N3CCCC3)cc2)cc1	-12.4	7.3	x	x	x
COc1ccc(C)cc1Nc1n[n+](-c2ccccc2)c(-c2c(OC)ccc3ccccc23)s1	115.0*	9.4	x	x	75.2*	Diaphorase 10uM=68.7*;Diaphorase 30uM=50.0
Clc1ccc2nc(-c3ccccc3)cn2c1	64.4*	-0.4	x	x	36.5
Oc1ccc(NCc2cccc(OCc3ccccc3)c2)cc1	59.3*	8.2	42.9	17.6	3.6
CC1(OC(=O)CCc2ccccc2)C(=O)C=C2C=C(c3ccc(C#N)cc3)N(CCc3c[nH]c4ccccc34)C=C2C1=O (centres undefined)	78.9*	29.7	x	x	27.4

Source: PubChem BioAssay (Sanford-Burnham Center for Chemical Genomics)
